Source: ChEMBL document CHEMBL1125378, “alpha-Methyl polyamines: metabolically stable spermidine and spermine mimics capable of supporting growth in cells depleted of polyamines” (J Med Chem, 1992)
Each block holds one compound with its values, some of them ahead of it.

Experiments:
[1] = test system: SV3T3; experiment: Compound level in 72 hr DFMO (5 mM)-treated SV3T3 cells after exposure to 1 uM 1-methylspermine; type: functional, cell-based; details: Mus musculus
Outline: (§1)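 SV-3T3 fibroblasts (experiment A) held in 5 mM DFMO for 72 h before polyamine addition and throughout a further 72 h. Intracellular polyamines expressed as nmol/mg protein (detection limit 0.05). SD from at least four separate experiments, or duplicate where no SD is given.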

[2] = Retention time was determined; type: ADME
[3] = test system: SV3T3; experiment: Compound level in 72 hr DFMO (5 mM)-treated SV3T3 cells after exposure to 25 uM 1-methylspermine; type: functional, cell-based; details: Mus musculus; outline: as §1
[4] = test system: SV3T3; experiment: Compound level in 72 hr DFMO (5 mM)-treated SV3T3 cells after exposure to 1 uM 1-methylspermidine; type: functional, cell-based; details: Mus musculus; outline: as §1
[5] = test system: HT-29; experiment: Compound level in 72 hr DFMO (5 mM)-treated HT-29 cells after exposure to 25 uM 1-methylspermine; type: functional, cell-based; details: Homo sapiens
Outline: (§2)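 HT29 cells pretreated with 5 mM DFMO for 120 h, then polyamine added and culture continued with DFMO for 72 h (experiment A); refed at 96 h. Cellular polyamine content given as nmol/mg protein (detection limit 0.2). SD from at least four separate experiments.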

[6] = test system: L1210; experiment: Compound level in 72 hr DFMO (5 mM)-treated L1210 cells after exposure to 10 uM 1-methylspermidine; type: functional, cell-based; details: Mus musculus
Outline: (§3)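 L1210 cells held in 5 mM DFMO for 72 h before polyamine addition and through a further 72 h, refed at 72 h; controls without DFMO cultured 72 h in total. Intracellular polyamines reported as nmol/mg protein (detection limit 0.2). Mean ± SD from at least four separate experiments.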

[7] = test system: HT-29; experiment: Compound level in 72 hr DFMO (5 mM)-treated HT-29 cells after exposure to 10 uM 1-methylspermine; type: functional, cell-based; details: Homo sapiens; outline: as §2
[8] = test system: HT-29; experiment: Compound level in 72 hr DFMO (5 mM)-treated HT-29 cells after exposure to 25 uM 1-methylspermidine; type: functional, cell-based; details: Homo sapiens; outline: as §2
[9] = test system: SV3T3; experiment: Compound level in 72 hr DFMO (5 mM)-treated SV3T3 cells after exposure to 10 uM 1-methylspermine; type: functional, cell-based; details: Mus musculus; outline: as §1
[10] = test system: SV3T3; experiment: Compound level in 72 h DFMO (5 mM)-treated SV3T3 cells after exposure to 10 uM 1-methylspermidine; type: functional, cell-based; details: Mus musculus; outline: as §1
[11] = test system: L1210; experiment: Compound level in 72 hr DFMO (5 mM)-treated L1210 cells after exposure to 10 uM 1-methylspermine; type: functional, cell-based; details: Mus musculus; outline: as §3
[12] = test system: HT-29; experiment: Compound level in 72 hr DFMO (5 mM)-treated HT-29 cells after exposure to 10 uM 1-methylspermidine; type: functional, cell-based; details: Homo sapiens; outline: as §2
[13] = test system: SV3T3; experiment: Compound level in 72 hr DFMO (5 mM)-treated SV3T3 cells after exposure to 25 uM 1-methylspermidine; type: functional, cell-based; details: Mus musculus; outline: as §1
[14] = species on record: Homo sapiens; experiment: Compound level in DFMO-treated HT-29 cells after 96 h; type: functional, cell-based
Outline: (§4)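 HT29 experiment B: 5 mM DFMO for 120 h before addition and throughout a further 96 h; refed at 96 h. Cells without DFMO cultured 96 h in total. Polyamines measured as nmol/mg protein (detection limit 0.2). SD from at least four separate experiments.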

[15] = test system: SV3T3; experiment: Compound level in 96 hr DFMO (5 mM)-treated SV3T3 cells after exposure to 10 uM spermine; type: functional, cell-based; details: Mus musculus
[16] = test system: HT-29; experiment: Compound level in 72 hr DFMO (5 mM)-treated HT-29 cells after exposure to 10 uM spermidine; type: functional, cell-based; details: Homo sapiens; outline: as §2
[17] = test system: L1210; experiment: Compound level in 72 h DFMO (5 mM)-treated L1210 cells after exposure to 10 uM spermine; type: functional, cell-based; details: Mus musculus; outline: as §3
[18] = test system: SV3T3; experiment: Compound level in 72 hr DFMO (5 mM)-treated SV3T3 cells after exposure to 10 uM spermine; type: functional, cell-based; details: Mus musculus; outline: as §1
[19] = test system: L1210; experiment: Compound level in 72 hr DFMO (5 mM)-treated L1210 cells after exposure to 10 uM 1,12-dimethylspermine; type: functional, cell-based; details: Mus musculus; outline: as §3
[20] = test system: SV3T3; experiment: Compound level in DFMO-treated SV3T3 cells at 0 h; type: functional, cell-based; details: Mus musculus; outline: as §1
[21] = test system: HT-29; experiment: Compound level in DFMO-treated HT-29 cells after 72 h; type: functional, cell-based; details: Homo sapiens; outline: as §2
[22] = test system: L1210; experiment: Compound level in 72 hr DFMO (5 mM)-treated L1210 cells after exposure to 10 uM spermidine; type: functional, cell-based; details: Mus musculus; outline: as §3
[23] = test system: L1210; experiment: Compound level in L1210 cells after 72 h; type: functional, cell-based; details: Mus musculus; outline: as §3
[24] = test system: HT-29; experiment: Compound level in 72 hr DFMO (5 mM)-treated HT-29 cells after exposure to 15 uM spermine; type: functional, cell-based; details: Homo sapiens; outline: as §2
[25] = test system: SV3T3; experiment: Compound level in 72 hr DFMO (5 mM)-treated SV3T3 cells after exposure to 10 uM spermidine; type: functional, cell-based; details: Mus musculus; outline: as §1
[26] = test system: SV3T3; experiment: Compound level in SV3T3 cells after 96 hr; type: functional, cell-based; details: Mus musculus
[27] = test system: HT-29; experiment: Compound level in 72 h DFMO (5 mM)-treated HT-29 cells after exposure to 25 uM spermidine; type: functional, cell-based; details: Homo sapiens
[28] = test system: SV3T3; experiment: Compound level in 96 hr DFMO (5 mM)-treated SV3T3 cells after exposure to 25 uM spermine; type: functional, cell-based; details: Mus musculus
[29] = test system: L1210; experiment: Compound level in DFMO-treated L1210 cells at 0 h; type: functional, cell-based; details: Mus musculus; outline: as §3
[30] = test system: HT-29; experiment: Compound level in 72 hr DFMO (5 mM)-treated HT-29 cells after exposure to 10 uM spermine; type: functional, cell-based; details: Homo sapiens; outline: as §2
[31] = test system: HT-29; experiment: Compound level in 96 hr DFMO (5 mM)-treated HT-29 cells after exposure to 10 uM spermine; type: functional, cell-based; details: Homo sapiens
[32] = test system: HT-29; experiment: Compound level in HT-29 cells after 96 h; type: functional, cell-based; details: Homo sapiens; outline: as §4
[33] = test system: HT-29; experiment: Compound level in HT-29 cells after 72 h; type: functional, cell-based; details: Homo sapiens
[34] = test system: SV3T3; experiment: Compound level in 96 hr DFMO (5 mM)-treated SV3T3 cells after exposure to 10 uM 1,12-dimethylspermine; type: functional, cell-based; details: Mus musculus
[35] = test system: SV3T3; experiment: Compound level in 72 hr DFMO (5 mM)-treated SV3T3 cells after exposure to 1 uM 1,12-dimethylspermine; details: Mus musculus
[36] = test system: HT-29; experiment: Compound level in 72 hr DFMO (5 mM)-treated HT-29 cells after exposure to 10 uM 1,12-dimethylspermine; type: functional, cell-based; details: Homo sapiens, in the assay text read “120 hr” for “72 hr”; outline: as §4
[37] = test system: SV3T3; experiment: Compound level in 96 hr DFMO (5 mM)-treated SV3T3 cells after exposure to 25 uM 1,12-dimethylspermine; type: functional, cell-based; details: Mus musculus
[38] = test system: HT-29; experiment: Compound level in 72 hr DFMO (5 mM)-treated HT-29 cells after exposure to 25 uM 1,12-dimethylspermine; type: functional, cell-based; details: Homo sapiens, in the assay text read “120 hr” for “72 hr”; outline: as §4

tR [2]: 40.5 min
Structure (SMILES): CC(N)CCNCCCCNCCCN (stereo not drawn)
Level (nM (mg of protein)-1) [1]: 11.8
Level (nM (mg of protein)-1) [3]: 33.1
Level (nM (mg of protein)-1) [4]: 2.4
Level (nM (mg of protein)-1) [5]: 24.2
Level (nM (mg of protein)-1) [6]: 7.8
Level (nM (mg of protein)-1) [7]: 21.3
Level (nM (mg of protein)-1) [8]: 8.6
Level (nM (mg of protein)-1) [9]: 33.7
Level (nM (mg of protein)-1) [10]: 4.2
Level (nM (mg of protein)-1) [11]: 63.4
Level (nM (mg of protein)-1) [12]: 7.8
Level (nM (mg of protein)-1) [13]: 4.4

tR [2]: 33.9 min
Structure (SMILES): NCCCCNCCCN [SPERMIDINE]
Level (nM (mg of protein)-1) [14]: 0.4
Level (nM (mg of protein)-1) [15]: 11.5
Level (nM (mg of protein)-1) [16]: 23.6
Level (nM (mg of protein)-1) [17]: 6.4
Level (nM (mg of protein)-1) [18]: 2.6
Level (nM (mg of protein)-1) [19]: 0.2
Level (nM (mg of protein)-1) [20]: 0.3
Level (nM (mg of protein)-1) [21]: 0.7
Level (nM (mg of protein)-1) [22]: 38
Level (nM (mg of protein)-1) [23]: 41
Level (nM (mg of protein)-1) [24]: 4.8
Level (nM (mg of protein)-1) [5]: 0.3
Level (nM (mg of protein)-1) [25]: 8.7
Level (nM (mg of protein)-1) [26]: 26.4
Level (nM (mg of protein)-1) [27]: 25.1
Level (nM (mg of protein)-1) [28]: 3.1
Level (nM (mg of protein)-1) [7]: 0.4
Level (nM (mg of protein)-1) [29]: 1
Level (nM (mg of protein)-1) [30]: 7.9
Level (nM (mg of protein)-1) [31]: 4.4
Level (nM (mg of protein)-1) [32]: 13.4
Level (nM (mg of protein)-1) [33]: 9.8

tR [2]: 40.9 min
Structure (SMILES): CC(N)CCNCCCCNCCC(C)N (stereo not drawn)
Level (nM (mg of protein)-1) [34]: 29.4
Level (nM (mg of protein)-1) [19]: 61.9
Level (nM (mg of protein)-1) [35]: 4.2
Level (nM (mg of protein)-1) [36]: 18.2
Level (nM (mg of protein)-1) [37]: 24.8
Level (nM (mg of protein)-1) [38]: 17.3
